Results on one molecule are retold here after ChEMBL document CHEMBL3621201, “Improving the Selectivity of Engineered Protease Inhibitors: Optimizing the P2 Prime Residue Using a Versatile Cyclic Peptide Library” (J Med Chem, 2015).

In general, Ki refers to a measure of affinity in units of concentration, obtained from inhibition or displacement. Broadly, the inhibition is the relative decrease from the control value, in per cent.

In test [1] the target is Kallikrein-7 (Homo sapiens, UniProt P49862). The test is described as follows: Inhibition of KLK7 (unknown origin) expressed in Pichia pastoris X33 using KHLY-pNA substrate by spectrophotometry method. Summed up:
(§1)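 Inhibition constants were measured in 0.1 M Tris pH 8.0, 0.1 M NaCl, 0.005% Triton X-100 with 100 µM peptide-pNA substrate. Protease-specific additives were also included. Absorbance at 405 nm was read every 10 s over 300 s. Rates were compared with no-inhibitor controls, and Morrison Ki was fitted by non-linear regression.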

Test [2] deals with T1, Suppressor of tumorigenicity 14 protein (Homo sapiens) (UniProt Q9Y5Y6).
T1 sequence (whole entry): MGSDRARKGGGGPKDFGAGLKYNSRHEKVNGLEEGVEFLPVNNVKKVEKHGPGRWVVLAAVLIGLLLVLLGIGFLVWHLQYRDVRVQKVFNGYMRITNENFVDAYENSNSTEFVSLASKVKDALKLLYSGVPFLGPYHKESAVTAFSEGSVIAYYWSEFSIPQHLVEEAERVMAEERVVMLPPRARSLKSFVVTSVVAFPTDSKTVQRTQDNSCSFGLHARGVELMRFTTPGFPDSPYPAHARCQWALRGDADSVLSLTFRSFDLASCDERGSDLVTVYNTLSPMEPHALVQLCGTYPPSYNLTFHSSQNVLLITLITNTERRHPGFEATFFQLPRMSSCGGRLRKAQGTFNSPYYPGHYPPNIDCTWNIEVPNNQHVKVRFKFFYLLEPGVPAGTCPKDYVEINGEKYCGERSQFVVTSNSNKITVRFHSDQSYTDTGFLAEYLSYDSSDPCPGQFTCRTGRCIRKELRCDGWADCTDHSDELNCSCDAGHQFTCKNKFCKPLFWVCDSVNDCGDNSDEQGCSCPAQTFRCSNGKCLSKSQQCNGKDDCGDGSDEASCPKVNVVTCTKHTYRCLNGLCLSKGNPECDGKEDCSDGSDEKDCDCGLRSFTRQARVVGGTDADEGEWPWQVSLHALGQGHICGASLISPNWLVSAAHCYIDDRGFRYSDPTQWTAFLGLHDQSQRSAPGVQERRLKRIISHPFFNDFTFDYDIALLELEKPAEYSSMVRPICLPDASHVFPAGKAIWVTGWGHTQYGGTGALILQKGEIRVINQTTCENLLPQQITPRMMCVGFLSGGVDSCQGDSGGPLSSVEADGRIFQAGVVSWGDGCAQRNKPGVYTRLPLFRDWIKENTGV
The test is described as follows: Inhibition of matriptase (unknown origin) at 10 uM using Ac-RQFRpNA substrate by spectrophotometry method.

Test [3] addresses Kallikrein-4 (Homo sapiens, UniProt Q9Y5K2). Nature of the test: Inhibition of KLK4 (unknown origin) expressed in Sf9 cells at 25 nM using FVQRpNA substrate by spectrophotometry method.
The target of test [4] is T2, Kallikrein-5 (Homo sapiens, UniProt Q9Y337).
T2 sequence (Q9Y337 whole entry): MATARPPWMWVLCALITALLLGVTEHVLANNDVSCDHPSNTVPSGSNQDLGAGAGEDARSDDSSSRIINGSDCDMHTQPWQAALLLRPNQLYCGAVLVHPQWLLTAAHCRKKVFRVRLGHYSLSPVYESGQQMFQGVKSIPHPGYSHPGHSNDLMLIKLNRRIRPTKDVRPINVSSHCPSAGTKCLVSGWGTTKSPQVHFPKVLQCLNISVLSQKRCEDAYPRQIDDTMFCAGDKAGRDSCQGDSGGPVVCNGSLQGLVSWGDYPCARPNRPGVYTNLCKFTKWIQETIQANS
Nature of the test: Inhibition of KLK5 (unknown origin) expressed in Pichia pastoris X33 using Ac-YRSR-pNA by spectrophotometry method. The procedure, abridged: as §1

Test [5] has as its target Plasminogen (Homo sapiens, UniProt P00747). Nature of the test: Inhibition of plasmin (unknown origin) at 50 uM using Ac-RM(O2)YRpNA substrate by spectrophotometry method.
Test [6] addresses T3, Coagulation factor XII (Homo sapiens) (UniProt P00748).
T3 sequence (whole entry): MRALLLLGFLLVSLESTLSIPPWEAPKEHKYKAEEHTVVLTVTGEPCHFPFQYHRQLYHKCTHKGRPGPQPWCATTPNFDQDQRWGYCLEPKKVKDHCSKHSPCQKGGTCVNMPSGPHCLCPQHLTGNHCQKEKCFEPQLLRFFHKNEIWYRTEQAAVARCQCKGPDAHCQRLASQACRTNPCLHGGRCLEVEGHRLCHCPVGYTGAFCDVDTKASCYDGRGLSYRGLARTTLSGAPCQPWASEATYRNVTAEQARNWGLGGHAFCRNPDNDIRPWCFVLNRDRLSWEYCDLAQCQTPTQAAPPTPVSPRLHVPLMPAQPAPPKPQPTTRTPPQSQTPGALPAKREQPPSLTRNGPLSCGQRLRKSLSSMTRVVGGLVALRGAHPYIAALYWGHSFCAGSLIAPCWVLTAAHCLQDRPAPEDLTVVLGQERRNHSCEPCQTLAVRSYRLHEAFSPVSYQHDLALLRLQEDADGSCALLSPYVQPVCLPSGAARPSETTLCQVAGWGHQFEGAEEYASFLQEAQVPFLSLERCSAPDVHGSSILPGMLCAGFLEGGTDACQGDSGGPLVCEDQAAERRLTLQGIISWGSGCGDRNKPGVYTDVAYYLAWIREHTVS
The test is described as follows: Inhibition of factor 12a-alpha (unknown origin) at 10 uM using Ac-QRFRpNA substrate by spectrophotometry method.

For test [7], the target named is Serine protease 1 (Homo sapiens) (UniProt P07477). Nature of the test: Inhibition of beta-trypsin (unknown origin) at 25 nM using Bz-FVRpNA substrate by spectrophotometry method.
For test [8], the species on record is Homo sapiens. Nature of the test: Inhibition of alpha chymotrypsin (unknown origin) at 25 uM using Ac-GRPY-pNA by spectrophotometry method.
The target of test [9] is Coagulation factor XI (Homo sapiens) (UniProt P03951). The test is described as follows: Inhibition of factor 11a (unknown origin) at 10 uM using Bz-FVRpNA substrate by spectrophotometry method.
The target in test [10] is Trypsin (Homo sapiens, UniProt P07477+P07478+P35030). Nature of the test: Inhibition of trypsin (unknown origin). Type of test: protein assay.

Activity calls are given as the source filed them. The calls are words filed in the database; no cut-off is given here. Bridge positions count the residues as written; N and C are the ends. Peptide text beside a SMILES is read from it.

Chain of Plasminogen (P00747 97-580 limits assumed): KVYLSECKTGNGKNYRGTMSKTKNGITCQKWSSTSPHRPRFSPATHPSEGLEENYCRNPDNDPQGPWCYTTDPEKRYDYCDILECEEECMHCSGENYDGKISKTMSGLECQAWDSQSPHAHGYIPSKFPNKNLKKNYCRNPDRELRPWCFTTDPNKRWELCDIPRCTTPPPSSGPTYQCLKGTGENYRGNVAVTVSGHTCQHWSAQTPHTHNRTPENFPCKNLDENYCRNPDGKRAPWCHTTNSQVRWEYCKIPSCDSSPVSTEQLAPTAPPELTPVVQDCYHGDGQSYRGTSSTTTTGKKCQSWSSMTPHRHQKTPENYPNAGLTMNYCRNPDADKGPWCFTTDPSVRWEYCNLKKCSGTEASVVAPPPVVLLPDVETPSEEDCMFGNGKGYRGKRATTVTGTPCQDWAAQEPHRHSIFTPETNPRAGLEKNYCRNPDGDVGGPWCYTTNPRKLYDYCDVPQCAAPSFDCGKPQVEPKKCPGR
Chain of Plasminogen (P00747 581-810 limits assumed): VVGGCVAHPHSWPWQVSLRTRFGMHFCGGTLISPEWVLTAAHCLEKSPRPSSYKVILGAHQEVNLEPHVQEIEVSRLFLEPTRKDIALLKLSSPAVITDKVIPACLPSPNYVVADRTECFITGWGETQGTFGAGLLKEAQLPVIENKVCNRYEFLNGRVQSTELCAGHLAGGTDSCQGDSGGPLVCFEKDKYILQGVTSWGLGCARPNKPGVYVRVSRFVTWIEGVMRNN
Chain of Kallikrein-7 (P49862 whole entry): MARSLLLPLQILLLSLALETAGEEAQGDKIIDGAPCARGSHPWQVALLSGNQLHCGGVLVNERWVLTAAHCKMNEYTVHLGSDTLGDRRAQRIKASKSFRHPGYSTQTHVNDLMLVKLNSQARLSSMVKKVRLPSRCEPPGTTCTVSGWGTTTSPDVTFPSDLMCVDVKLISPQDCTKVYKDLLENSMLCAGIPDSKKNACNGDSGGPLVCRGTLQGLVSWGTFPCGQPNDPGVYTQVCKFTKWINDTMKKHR
Chain of Kallikrein-4 (Q9Y5K2 whole entry): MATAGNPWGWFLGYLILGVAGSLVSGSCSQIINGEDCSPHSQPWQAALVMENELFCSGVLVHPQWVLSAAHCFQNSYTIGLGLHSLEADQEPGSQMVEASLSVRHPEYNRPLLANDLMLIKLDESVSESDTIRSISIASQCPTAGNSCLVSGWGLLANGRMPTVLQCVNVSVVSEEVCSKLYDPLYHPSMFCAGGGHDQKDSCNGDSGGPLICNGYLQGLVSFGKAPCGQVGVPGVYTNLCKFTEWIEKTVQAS
Chain of Serine protease 1 (Homo sapiens) (P07477 whole entry): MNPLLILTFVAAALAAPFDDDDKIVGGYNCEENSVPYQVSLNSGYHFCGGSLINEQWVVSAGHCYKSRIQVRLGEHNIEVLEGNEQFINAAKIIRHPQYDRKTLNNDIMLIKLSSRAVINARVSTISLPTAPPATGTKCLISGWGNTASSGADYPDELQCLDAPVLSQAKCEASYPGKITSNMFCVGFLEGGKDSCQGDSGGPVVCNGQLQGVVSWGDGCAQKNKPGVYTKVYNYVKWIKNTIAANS
Chain of Coagulation factor XI (Homo sapiens) (P03951 19-387 limits assumed): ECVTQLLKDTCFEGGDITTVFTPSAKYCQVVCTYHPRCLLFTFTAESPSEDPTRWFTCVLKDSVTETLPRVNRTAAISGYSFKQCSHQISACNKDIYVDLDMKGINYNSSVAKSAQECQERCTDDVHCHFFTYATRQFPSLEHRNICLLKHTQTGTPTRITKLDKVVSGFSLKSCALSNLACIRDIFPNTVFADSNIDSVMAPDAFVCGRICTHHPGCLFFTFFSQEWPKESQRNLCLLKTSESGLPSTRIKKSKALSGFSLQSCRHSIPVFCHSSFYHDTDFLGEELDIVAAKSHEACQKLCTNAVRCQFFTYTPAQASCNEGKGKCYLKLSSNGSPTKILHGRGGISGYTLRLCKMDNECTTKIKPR
Chain of Coagulation factor XI (Homo sapiens) (P03951 388-625 limits assumed): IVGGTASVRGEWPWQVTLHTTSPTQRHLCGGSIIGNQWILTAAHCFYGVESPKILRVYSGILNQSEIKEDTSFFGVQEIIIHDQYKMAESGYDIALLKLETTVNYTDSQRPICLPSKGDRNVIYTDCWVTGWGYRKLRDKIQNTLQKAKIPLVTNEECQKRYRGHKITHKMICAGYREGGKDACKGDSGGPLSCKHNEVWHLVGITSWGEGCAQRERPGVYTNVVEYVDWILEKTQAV

Take `CC[C@H](C)[C@@H]1NC(=O)[C@@H]2CCCN2C(=O)[C@@H]2CCCN2C(=O)[C@H]([C@@H](C)CC)NC(=O)[C@H](CO)NC(=O)[C@H](CCCNC(=N)N)NC(=O)[C@H]([C@@H](C)O)NC(=O)[C@@H]2CSSC[C@H](NC1=O)C(=O)N[C@@H](CC(N)=O)C(=O)N1CCC[C@H]1C(=O)N[C@@H](CC(N)=O)C(=O)NCC(=O)N[C@@H]([C@@H](C)O)C(=O)N2` (cyclo(CNPNGTCTRSIPPI); disulfide 1-7): the Ki in test [1] was 16.8 nM; in test [4] it was 2.1 nM; in test [10] it was 0.7 nM. The inhibition in test [2] is 41%; in test [5], 50%; in test [6], 85%; in [7], 80%; in test [8] it was 60%; in [9], 47%. For the same molecule, in [3], the inhibition entry was “Active”.
